This is a sample that favours compounds with a hit; in the whole collection about 4.3% have one here.
STAT3 act-1: increases IL-6 driven STAT3 reporter signal; U3A cells, IL-6 STAT3-luciferase reporter, luminescence; 100% = signal with IL-6 EC80 alone; activation (% of control), % at 5.6 µM; 190,000 tested, 0.91% active; AID 871;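 active means activation above the screen-wide mean of compound activation plus 3 SD, cut at about 130% in these data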;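 further: 0% = background luminescence of wells with medium and substrate only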
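Test system: STAT3-luciferase reporter U3A cells; Detection: reporter luminescence signal; Times: 1 h compound pre-exposure, 6 h IL-6 stimulation, 37 °C; Benchmarks: IL-6-only high control; Also added: IL-6 stimulus at 33 ng/mL final.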
STAT1 act-1: STAT1 signaling activation; NIH 3T3 STAT1-luciferase reporter, IFN-gamma, luminescence; 100% = IFN-gamma alone, no compound; activation (% of control), % at 5.5 µM; 200,000 tested, 2.6% active; AID 932;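 active means activation above the screen-wide mean activation plus 3 SD, cut at about 130% in these data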;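 further: raw ratio to IFN-gamma control signal so 100% means no change and 0% no light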
STAT1 blocker: reduces IFN-gamma driven STAT1 reporter signal. NIH 3T3 STAT1-luciferase reporter, luminescence. inhibition, % at 5.5 µM. 200,000 tested, 0.35% active;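 active means inhibition above a set limit, the mean inhibition across all tested compounds plus 3 SD, cut at about 34% in these data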;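 further: 0% = IFN-gamma with DMSO and 100% = IFN-gamma with 300 µM nifuroxazide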
STAT3 inh: inhibitors of IL-6 induced STAT3 signaling. inhibition, % at 5.5 µM. 190,000 tested, 0.89% active. U3A cells, IL-6 STAT3-luciferase reporter, luminescence; host cell line lacks STAT1;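 active means inhibition above the mean inhibition across all screened compounds plus 3 SD, cut at about 44% in these data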;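 further: 0% = DMSO only wells and 100% = 100 µM nifuroxazide control wells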
STAT3 act-2: confirmation of STAT3 signaling activators. U3A STAT3-luciferase reporter, IL-6 potentiation, luminescence; U3A cells lack STAT1; 100 means same as IL-6 alone. potentiation (% of control), % at 5.7 µM. shares compounds with STAT3 act-1. 1,200 tested, 64% active;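 active means percent activation of the STAT3 luciferase reporter above a set limit taken from the earlier primary screen, cut at about 130% in these data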;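 further: 0% = background signal of medium plus substrate and 100% = median of IL-6 with DMSO wells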
NFkB act 2: activates NF-kappaB, counter-screen to STAT3 activators; shares compounds with STAT3 act-1; human cells, NF-kappaB reporter activation; activation (% of control), % at 5.7 µM; 1,200 tested, 11% active; AID 1309; in the data active means activation above about 120%;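 further: reporter induced by TNF-alpha stimulation; 100% = median of stimulated DMSO wells and 0% = no signal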
STAT1 act-2: counter-screen for STAT3 activators: STAT1 activation; shares compounds with STAT3 act-1; NIH 3T3 STAT1-luciferase reporter, IFN-gamma, luminescence; activation (% of control), % at 5.7 µM; 1,200 tested, 13% active; AID 1318;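 active means activation above the solvent-only control well mean plus 3 SD, set per screening run, cut at about 120% in these data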;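 further: 100% = IFN-gamma with DMSO median signal so 100% means no change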
* hit, by the source's call.

What do the screens show for `Cc1cc(/C=N/NC(=O)c2ccncc2)c(C)n1-c1ccccc1`?
STAT3 act-1: 111.8; STAT1 act-1: 113.1; STAT1 blocker: -13.8; STAT3 inh: -16.2

What do the screens show for `CC(Cn1nnc2ccccc21)C(=O)O` (stereo unspecified)?
STAT3 act-1: 106.0; STAT1 act-1: 104.1; STAT1 blocker: -5.8; STAT3 inh: -1.6

Results for COc1cccc(C2=NC(C)(C)NC(c3ccccc3O)C2)c1 (stereo unspecified) ?
STAT3 act-1: 131.5; STAT1 act-1: 98.3; STAT1 blocker: 1.9; STAT3 inh: -31.8

Results for N#C/C(=C1\CCCN1)c1ccc2ccccc2n1 ?
STAT3 act-1: 99.4; STAT1 act-1: 100.9; STAT1 blocker: -1.0; STAT3 inh: 3.3

What do the screens show for `O=C(Nc1nccs1)c1sc2ccccc2c1Cl`?
STAT3 act-1: 69.0; STAT1 act-1: 105.9; STAT1 blocker: -6.4; STAT3 inh: 38.4

What do the screens show for `CSc1ccc(/C=N/NC(=O)CNc2ccc3ccccc3c2)cc1`?
STAT3 act-1: 146.0*; STAT1 act-1: 99.6; STAT1 blocker: 0.5; STAT3 inh: -47.9; STAT3 act-2: 139.9*; NFkB act 2: 107.4; STAT1 act-2: 98.1

What do the screens show for `CCN(CC)C(=O)C(=O)c1ccn(-c2c(C)csc2C(=O)OC)c1`?
STAT3 act-1: 89.1; STAT1 act-1: 97.1; STAT1 blocker: 3.4; STAT3 inh: 20.6

What do the screens show for `O=C(Oc1ccc(Cl)c2cccnc12)C12CC3CC(CC(C3)C1)C2`?
STAT3 act-1: 91.8; STAT1 act-1: 108.2; STAT1 blocker: -9.1; STAT3 inh: 14.2

How did COC(=O)C1CCN(c2ccc(C(N)=O)cc2[N+](=O)[O-])CC1 do in these assays?
STAT3 act-1: 108.7; STAT1 act-1: 100.4; STAT1 blocker: -0.4; STAT3 inh: -4.0

How did COc1ccccc1NC(=O)COc1ccc(Br)cc1CO do in these assays?
STAT3 act-1: 82.2; STAT1 act-1: 111.2; STAT1 blocker: -12.2; STAT3 inh: 21.5

What do the screens show for `O=C(Nc1nc2c(s1)COc1ccccc1-2)c1cccs1`?
STAT3 act-1: 138.8*; STAT1 act-1: 127.4; STAT1 blocker: -30.2; STAT3 inh: -42.5; STAT3 act-2: 107.3; NFkB act 2: 153.8*; STAT1 act-2: 135.9*

How did CC(C)(CO)N=Cc1c(O)[nH]c2ccccc12 do in these assays?
STAT3 act-1: 142.0*; STAT1 act-1: 95.8; STAT1 blocker: 4.6; STAT3 inh: -42.3; STAT3 act-2: 137.0*; NFkB act 2: 105.7; STAT1 act-2: 99.1

How did CCOC(=O)C1(Cc2ccc(OC)cc2)CCN(C(=O)c2cc3ccccc3[nH]2)CC1 do in these assays?
STAT3 act-1: 156.5*; STAT1 act-1: 119.6; STAT1 blocker: -20.2; STAT3 inh: -68.3; STAT3 act-2: 147.5*; NFkB act 2: 109.2; STAT1 act-2: 116.6

How did Cc1ccc(C(=O)Nc2nc(=O)n(C(=O)CC(C)C)s2)cc1 do in these assays?
STAT3 act-1: 102.9; STAT1 act-1: 102.1; STAT1 blocker: -2.3; STAT3 inh: 2.3

What do the screens show for `COCCCN(CC(=O)Nc1ccc(N2CCOCC2)cc1)S(=O)(=O)c1ccccc1`?
STAT3 act-1: 108.9; STAT1 act-1: 107.9; STAT1 blocker: -10.6; STAT3 inh: -6.8

What do the screens show for `CC1=C([N+](=O)[O-])C(c2cccc(Br)c2)C2=C(N1)c1ccccc1C2=O` (stereo unspecified)?
STAT3 act-1: 174.8*; STAT1 act-1: 111.3; STAT1 blocker: -12.2; STAT3 inh: -75.5; STAT3 act-2: 148.6*; NFkB act 2: 148.9*; STAT1 act-2: 109.8

What do the screens show for `O=C(Nc1nc2c(s1)CCc1ccccc1-2)c1cccs1`?
STAT3 act-1: 120.8; STAT1 act-1: 109.3; STAT1 blocker: -10.1; STAT3 inh: -22.0

How did COc1cccc(CC(=O)Nc2ccc(S(=O)(=O)Nc3nc(C)cc(C)n3)cc2)c1 do in these assays?
STAT3 act-1: 111.6; STAT1 act-1: 96.6; STAT1 blocker: 1.7; STAT3 inh: -3.7

Results for CCc1ccc(/C=C/C(=O)c2cc(Br)ccc(=O)c2O)cc1 ?
STAT3 act-1: 149.9*; STAT1 act-1: 97.9; STAT1 blocker: 2.3; STAT3 inh: -59.7; STAT3 act-2: 136.0*; NFkB act 2: 106.8; STAT1 act-2: 90.8

How did CCOc1cc(Cl)c(NC(=O)CC)cc1OCC do in these assays?
STAT3 act-1: 95.1; STAT1 act-1: 106.9; STAT1 blocker: -7.9; STAT3 inh: 7.1

Results for CCN(CC(=O)Nc1ccc(OC)c(Cl)c1)CC(=O)NC(C)C ?
STAT3 act-1: 111.8; STAT1 act-1: 106.9; STAT1 blocker: -8.7; STAT3 inh: -10.6

How did Cn1c(O)c(C2=c3ccccc3=NC2=O)[nH]c1=S do in these assays?
STAT3 act-1: 142.2*; STAT1 act-1: 88.3; STAT1 blocker: 13.1; STAT3 inh: -46.9; STAT3 act-2: 155.0*; NFkB act 2: 103.0; STAT1 act-2: 92.6

How did CC(OC(=O)c1cccnc1SCc1cc(=O)n2ccccc2n1)c1ccccn1 (stereo unspecified) do in these assays?
STAT3 act-1: 152.9*; STAT1 act-1: 106.9; STAT1 blocker: -7.5; STAT3 inh: -68.6; STAT3 act-2: 134.0*; NFkB act 2: 100.1; STAT1 act-2: 98.8

Results for Cc1cccc(C2NC(=O)c3c(sc(C)c3C)N2)c1O (stereo unspecified) ?
STAT3 act-1: 116.9; STAT1 act-1: 109.2; STAT1 blocker: -10.1; STAT3 inh: -14.3

What do the screens show for `CSCC[C@H](NC(=O)OC(C)(C)C)c1nnc(SCc2cccc(F)c2)o1`?
STAT3 act-1: 141.9*; STAT1 act-1: 105.4; STAT1 blocker: -5.8; STAT3 inh: -42.5; STAT3 act-2: 100.2; NFkB act 2: 111.5; STAT1 act-2: 109.4

What do the screens show for `Cc1ccc2cccc(NC(=S)NC(=O)c3c(Br)cnn3C)c2n1`?
STAT3 act-1: 138.6*; STAT1 act-1: 99.2; STAT1 blocker: 0.9; STAT3 inh: -43.9; STAT3 act-2: 116.5; NFkB act 2: 107.9; STAT1 act-2: 102.7

Results for O=S(=O)(c1ccc(Br)cc1)N1CCN(c2ccc3nnc(-c4ccccc4)n3n2)CC1 ?
STAT3 act-1: 166.9*; STAT1 act-1: 100.5; STAT1 blocker: -0.6; STAT3 inh: -68.6; STAT3 act-2: 144.0*; NFkB act 2: 108.8; STAT1 act-2: 101.0

Compound activity: PubChem, The Scripps Research Institute Molecular Screening Center
